ChEMBL document CHEMBL1687868, “Bioactive compounds from the fern Lepisorus contortus” (J Nat Prod, 2011)
Active and inactive are the calls of the source. No cut-off for these calls is given here.

Experiments:
Aromatase = target: T1, Aromatase (Homo sapiens, UniProt P11511); assay: Inhibition of aromatase preincubated with 2.6 mM NADP+ for 10 mins before substrate addition measured after 30 mins by fluorescence assay
T1 sequence (P11511 whole entry): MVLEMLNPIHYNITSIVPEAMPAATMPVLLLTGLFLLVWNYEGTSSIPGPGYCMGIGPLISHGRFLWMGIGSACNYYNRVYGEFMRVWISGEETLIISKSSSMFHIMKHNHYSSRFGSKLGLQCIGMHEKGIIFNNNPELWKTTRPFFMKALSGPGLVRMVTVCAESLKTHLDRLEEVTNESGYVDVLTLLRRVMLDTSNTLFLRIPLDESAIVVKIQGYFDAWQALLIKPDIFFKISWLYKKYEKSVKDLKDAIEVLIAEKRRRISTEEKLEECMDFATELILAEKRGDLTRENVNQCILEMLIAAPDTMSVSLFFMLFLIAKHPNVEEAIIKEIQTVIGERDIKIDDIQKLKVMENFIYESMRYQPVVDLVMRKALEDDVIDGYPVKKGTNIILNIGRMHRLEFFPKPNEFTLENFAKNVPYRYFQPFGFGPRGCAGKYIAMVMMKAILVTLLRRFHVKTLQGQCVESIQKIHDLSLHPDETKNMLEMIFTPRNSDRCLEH
Procedure, shortened: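 Compounds preincubated 10 min at 37 °C with NADPH-regenerating system (2.6 mM NADP+, 7.6 mM glucose 6-phosphate, G6PDH, MgCl2, albumin; 50 mM K phosphate pH 7.4). CYP19 with 0.4 µM dibenzylfluorescein then added for 30 min at 37 °C. Stopped with 2 N NaOH and held a further 2 h at 37 °C. Fluorescence read at ex 485/em 530. Five concentrations; three independent experiments in duplicate.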

RAW264.7 = assay: Inhibition of NO production in mouse RAW264.7 cells at 20 ug/ml after 30 mins by Griess assay; type: functional, cell-based; settings: in the assay text read “after 24 hrs” for “after 30 mins”
Procedure, shortened: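 RAW 264.7 cells plated for 24 h. Compound in phenol red-free DMEM added 30 min before LPS (1 µg/mL), then 24 h incubation. Nitrite measured with Griess reagent (1% sulfanilamide, 0.1% N-(1-naphthyl)ethylenediamine in 2.5% H3PO4) at 540 nm, against an NaNO2 standard curve.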

[1] = target: T2, Prostaglandin G/H synthase 1 (Ovis aries) (UniProt P05979); assay: Inhibition of ovine COX1 assessed as PGE2 formation at 10 ug/ml by LC-MS-MS analysis
T2 sequence (whole entry): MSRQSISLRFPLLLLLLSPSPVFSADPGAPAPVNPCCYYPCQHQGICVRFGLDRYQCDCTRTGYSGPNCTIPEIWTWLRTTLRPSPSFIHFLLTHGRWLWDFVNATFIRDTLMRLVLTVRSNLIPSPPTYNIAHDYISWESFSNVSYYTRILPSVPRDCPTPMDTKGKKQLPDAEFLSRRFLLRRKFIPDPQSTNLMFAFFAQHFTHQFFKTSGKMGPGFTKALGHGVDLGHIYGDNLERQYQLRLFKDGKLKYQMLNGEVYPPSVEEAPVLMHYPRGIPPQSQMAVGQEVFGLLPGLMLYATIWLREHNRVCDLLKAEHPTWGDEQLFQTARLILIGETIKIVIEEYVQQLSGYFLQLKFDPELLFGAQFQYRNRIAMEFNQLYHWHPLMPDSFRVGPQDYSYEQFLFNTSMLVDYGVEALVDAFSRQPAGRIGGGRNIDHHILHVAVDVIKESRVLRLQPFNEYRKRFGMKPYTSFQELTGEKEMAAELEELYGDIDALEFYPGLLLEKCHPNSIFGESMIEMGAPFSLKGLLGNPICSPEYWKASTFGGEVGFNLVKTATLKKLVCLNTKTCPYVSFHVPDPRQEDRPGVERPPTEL
Procedure, shortened: (§1)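 COX-1 (ovine) or COX-2 (human), 0.2 µg, activated in Tris-HCl pH 8.0 with hematin (1 µM final) and L-epinephrine (2 mM final). Test solution preincubated 10 min at 37 °C. Reaction started with arachidonic acid (5 µM final), stopped with HCl after 2 min. d4-PGE2 added as internal standard and PGE2 extracted with […] for LC-MS.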

[2] = target: T3, Prostaglandin G/H synthase 2 (Homo sapiens) (UniProt P35354); assay: Inhibition of human COX2 assessed as PGE2 formation at 10 ug/ml by LC-MS-MS analysis; procedure, shortened: as §1
T3 sequence (whole entry): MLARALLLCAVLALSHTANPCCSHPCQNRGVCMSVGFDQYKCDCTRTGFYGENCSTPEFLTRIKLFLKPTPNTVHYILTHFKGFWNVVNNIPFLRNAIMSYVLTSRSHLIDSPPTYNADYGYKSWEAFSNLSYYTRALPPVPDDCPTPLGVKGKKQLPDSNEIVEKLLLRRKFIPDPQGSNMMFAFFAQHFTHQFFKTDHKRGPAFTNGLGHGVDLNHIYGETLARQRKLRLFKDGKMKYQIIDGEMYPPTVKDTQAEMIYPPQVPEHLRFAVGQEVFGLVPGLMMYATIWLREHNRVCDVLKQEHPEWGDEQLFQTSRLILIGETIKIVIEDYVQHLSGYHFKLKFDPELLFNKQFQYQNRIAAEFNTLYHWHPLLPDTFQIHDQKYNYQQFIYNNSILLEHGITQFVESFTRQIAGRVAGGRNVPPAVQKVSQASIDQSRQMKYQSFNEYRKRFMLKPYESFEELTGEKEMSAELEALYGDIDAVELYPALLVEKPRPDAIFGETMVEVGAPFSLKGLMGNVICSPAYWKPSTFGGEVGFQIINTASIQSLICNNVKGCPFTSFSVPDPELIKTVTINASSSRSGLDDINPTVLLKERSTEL

[3] = Cytotoxicity against mouse Hepa-1c1c7 cells assessed as cell growth inhibition at 20 ug/ml after 72 hrs by sulforhodamine B assay; type: cell-based; settings: hepa-1c1c7, 72 h
Procedure, shortened: (§2)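 Cells held in medium with 10% heat-inactivated FBS and penicillin/streptomycin/amphotericin B (Hepa1c1c7 in α-MEM; MCF-7 in MEME plus 10 mg/L insulin). Samples added in triplicate, 37 °C, 5% CO2, 72 h. Cells fixed with cold 20% TCA at 4 °C for 30 min, stained with 0.4% sulforhodamine B, dye dissolved in 10 mM Tris pH 10, OD read at 515 nm. Growth given as % of 10% aqueous DMSO control.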

MCF7 = assay: Cytotoxicity against human MCF7 cells assessed as cell growth inhibition at 20 ug/ml after 72 hrs by sulforhodamine B assay; type: functional, cell-based; procedure, shortened: as §2
[4] = Inhibition of TNF-alpha-induced NFkappaB activation in human HEK293 cells after 6 hrs by luciferase reporter gene assay; type: cell-based; settings: HEK293, 6 h

SMILES | IC50 (Aromatase) | inhibition [1] | inhibition [2] | IC50 [4] | inhibition (RAW264.7) | Activity [3] | Activity (MCF7)
O=c1ccn([C@@H]2O[C@H](CO)[C@@H](O)[C@@H]2O)c(=O)[nH]1 [ARAURIDINE] | – | inactive | inactive | – | inactive | Non-toxic | Not toxic
O=c1c(O[C@@H]2O[C@H](CO)[C@@H](O)[C@H](O)[C@H]2O)c(-c2ccc(O)c(O)c2)oc2cc(O)cc(O)c12 [ISOQUERCETIN] | – | inactive | inactive | – | inactive | Non-toxic | Not toxic
COc1c(-c2ccc(O)cc2)oc2cc(O[C@@H]3O[C@H](CO[C@@H]4O[C@@H](C)[C@H](O)[C@@H](O)[C@H]4O)[C@@H](O)[C@H](O)[C@H]3O)cc(O)c2c1=O | – | inactive | inactive | – | inactive | Non-toxic | Not toxic
Cc1ccc(S(=O)(=O)N[C@@H](Cc2ccccc2)C(=O)CCl)cc1 [TPCK] | – | – | – | 3.76 µM | – | – | –
O=C(/C=C/c1ccc(O)c(O)c1)O[C@H]1[C@H](O)[C@@H](O[C@@H]2OC[C@](O)(CO)[C@H]2O)[C@H](OCCc2ccc(O)cc2)O[C@@H]1CO | 30.7 µM | inactive | inactive | – | inactive | Non-toxic | Not toxic
O=C(/C=C/c1ccc(O)c(O)c1)O[C@H]1[C@H](O)[C@@H](CO)O[C@@H](OCCc2ccc(O)cc2)[C@@H]1O[C@@H]1OC[C@](O)(CO)[C@H]1O | – | inactive | inactive | – | inactive | Non-toxic | Not toxic
COc1c(-c2ccc(O)c(O)c2)oc2cc(O[C@@H]3O[C@H](CO)[C@@H](O)[C@H](O)[C@H]3O)cc(O)c2c1=O [TRANSILIN] | – | inactive | inactive | – | inactive | Non-toxic | Not toxic
COc1c(-c2ccc(O)cc2)oc2cc(O[C@@H]3O[C@H](CO[C@@H]4O[C@@H](CO)[C@H](O)[C@H]4O)[C@@H](O)[C@H](O)[C@H]3O)cc(O)c2c1=O | – | inactive | inactive | – | inactive | Non-toxic | Not toxic
OC[C@H]1O[C@@H](OCCc2ccc(O)c(O)c2)[C@H](O)[C@@H](O)[C@@H]1O | – | inactive | inactive | – | inactive | Non-toxic | Not toxic
COc1c(-c2ccc(O)c(O)c2)oc2cc(O[C@@H]3O[C@H](CO[C@@H]4O[C@@H](C)[C@H](O)[C@@H](O)[C@H]4O)[C@@H](O)[C@H](O)[C@H]3O)cc(O)c2c1=O | – | inactive | inactive | – | inactive | Non-toxic | Not toxic
O=C(/C=C/c1ccc(O)c(O)c1)OC[C@H]1O[C@@H](OCCc2ccc(O)c(O)c2)[C@H](O[C@@H]2OC[C@](O)(CO)[C@H]2O)[C@@H](O)[C@@H]1O | 32.3 µM | inactive | inactive | – | inactive | Non-toxic | Not toxic

The next lines start with results.

IC50 (Aromatase) | inhibition [1] | inhibition [2] | IC50 [4] | SMILES | inhibition (RAW264.7) | Activity [3] | Activity (MCF7)
26.8 µM | inactive | inactive | – | O=C(/C=C/c1ccc(O)c(O)c1)O[C@H]1[C@H](O)[C@@H](CO)O[C@@H](OCCc2ccc(O)c(O)c2)[C@@H]1O[C@@H]1OC[C@](O)(CO)[C@H]1O | inactive | Non-toxic | Not toxic
35.3 µM | inactive | inactive | – | O=C(/C=C/c1ccc(O)c(O)c1)OC[C@H]1O[C@@H](OCCc2ccc(O)c(O)c2)[C@H](O)[C@@H](O)[C@@H]1O [CALCEOLARIOSIDE B] | inactive | Non-toxic | Not toxic
– | inactive | inactive | – | O=C(/C=C/c1ccc(O)c(O)c1)O[C@H]1[C@H](O)[C@@H](O[C@@H]2OC[C@](O)(CO)[C@H]2O)[C@H](OCCc2ccc(O)c(O)c2)O[C@@H]1CO [FUCATOSIDE A] | inactive | Non-toxic | Not toxic
– | inactive | inactive | – | COc1cc([C@@H](O)[C@@H](CO)Oc2ccc(/C=C/CO)cc2OC)ccc1O (relative stereo) | inactive | Non-toxic | Not toxic
– | inactive | inactive | – | COc1c(-c2ccc(O)cc2)oc2cc(O[C@@H]3O[C@H](CO)[C@@H](O)[C@H](O)[C@H]3O)cc(O)c2c1=O | inactive | Non-toxic | Not toxic
